≈ marks a conversion by molar mass, not a printed value.
Legend:
Type in all cases: functional
[1] = tested on: Staphylococcus aureus; experiment: Minimum inhibitory concentration against methicillin resistant Staphylococcus aureus strain BB 568
How it was run: (§1)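 Intrinsic activity by broth microdilution. Inoculum about 10⁴ cfu per well in Mueller-Hinton broth with 2% w/v NaCl, doubling dilutions of compound. MIC read after 24 h at 35 °C. S. aureus ATCC29213 served as standard strain.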

[2] = tested on: Staphylococcus aureus; experiment: Minimum inhibitory concentration against methicillin resistant Staphylococcus aureus strain EMRSA 15; how it was run: as §1
[3] = tested on: Staphylococcus aureus; experiment: Minimum inhibitory concentration against methicillin resistant Staphylococcus aureus strain EMRSA 16; how it was run: as §1
[4] = tested on: Staphylococcus aureus; experiment: Minimum inhibitory concentration against methicillin resistant Staphylococcus aureus strain BB 568 in combination with oxacillin; Experiment 1
How it was run: (§2)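 Oxacillin MIC measured with test compound held at a fixed 25 mg/L, using doubling dilutions of oxacillin. Broth microdilution with about 10⁴ cfu per well in Mueller-Hinton broth plus 2% w/v NaCl. MIC read after 24 h at 35 °C. S. aureus ATCC29213 served as standard. Two separate experiments reported.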

[5] = tested on: Staphylococcus aureus; experiment: Minimum inhibitory concentration against methicillin resistant Staphylococcus aureus strain EMRSA 16 in combination with oxacillin; how it was run: as §2
[6] = tested on: Staphylococcus aureus; experiment: Minimum inhibitory concentration against methicillin resistant Staphylococcus aureus strain BB 568 in combination with oxacillin; Experiment 2; how it was run: as §2
[7] = tested on: Staphylococcus aureus; experiment: Minimum inhibitory concentration against methicillin resistant Staphylococcus aureus strain EMRSA 15 in combination with oxacillin; how it was run: as §2
[8] = tested on: Staphylococcus aureus; experiment: Minimum inhibitory concentration against methicillin resistant Staphylococcus aureus strain BB 568 in combination with oxacillin; how it was run: as §2
[9] = tested on: Staphylococcus aureus; experiment: Minimum inhibitory concentration against methicillin resistant Staphylococcus aureus strain EMRSA 16 in combination with oxacillin; Experiment 1; how it was run: as §2
[10] = tested on: Staphylococcus aureus; experiment: Minimum inhibitory concentration against methicillin resistant Staphylococcus aureus strain EMRSA 16 in combination with oxacillin; Experiment 2; how it was run: as §2
[11] = tested on: Staphylococcus aureus; experiment: Minimum inhibitory concentration against methicillin resistant Staphylococcus aureus strain EMRSA 15 in combination with oxacillin; Experiment 2; how it was run: as §2
[12] = tested on: Staphylococcus aureus; experiment: Minimum inhibitory concentration against methicillin resistant Staphylococcus aureus strain EMRSA 15 in combination with oxacillin; Experiment 1; how it was run: as §2

Cc1onc(-c2ccccc2)c1C(=O)N[C@@H]1C(=O)N2[C@@H]1SC(C)(C)[C@@H]2C(=O)O [OXACILLIN]
MIC [1]: 256 µg/mL (≈ 638 µM)
MIC [2]: 32 µg/mL (≈ 79.7 µM)
MIC [3]: 512 µg/mL (≈ 1280 µM)

O=C(N[C@@H]1Cc2c(O)cc(O)cc2O[C@@H]1c1ccc(O)c(O)c1)c1cc(O)c(O)c(O)c1
MIC [4]: 4 µg/mL
MIC [5]: 1 µg/mL
MIC [1]: 256 µg/mL (≈ 580 µM)
MIC [6]: 8 µg/mL
MIC [7]: ≤ 0.5 µg/mL
MIC [2]: 256 µg/mL (≈ 580 µM)
MIC [3]: 128 µg/mL (≈ 290 µM)

O=C(N[C@H]1Cc2c(O)cc(O)cc2O[C@@H]1c1ccc(O)c(O)c1)c1cc(O)c(O)c(O)c1
MIC [8]: 64 µg/mL
MIC [9]: 256 µg/mL
MIC [1]: 256 µg/mL (≈ 580 µM)
MIC [10]: 512 µg/mL
MIC [11]: 4 µg/mL
MIC [12]: 2 µg/mL
MIC [2]: 256 µg/mL (≈ 580 µM)
MIC [3]: 128 µg/mL (≈ 290 µM)
